Platelet DG rel: platelet dense granule release activity | human platelet-rich plasma, SFLLRN dense granule ATP release, luminescence | inhibition, %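 (compounds screened at 7.5 µM in platelet-rich plasma)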 | actives 0.22% (n = 300,000);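 active = mean replicate score, as percent of positive control, at or above 50; inconclusive = mean below 50 but at least one replicate at or above 50; inactive = mean and every replicate below 50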
SENP8 block-1: SENP8 (human) protease inhibition | recombinant SENP8, Nedd8 substrate fluorescence | inhibition, % at 20 µM | AID 602440 | Q96LD8 | actives 0.64% (n = 360,000); in the data active = inhibition mostly above about 40%, no sharp cut-off; inactive = mostly below about 27%
SENP6 inh: inhibitors of human SENP6 protease; Q9GZR1; Recombinant SENP6 catalytic domain, aminoluciferin luminescence; inhibition, % at 10 µM; actives 1.8% (n = 330,000); AID 2599;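 active = inhibition above about 50% at the single tested dose, limit read from the data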;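 also: plate controls were DMSO wells with enzyme for no effect and DMSO wells lacking enzyme for full effect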
Target sequence (Q9GZR1 628-1112 limits assumed): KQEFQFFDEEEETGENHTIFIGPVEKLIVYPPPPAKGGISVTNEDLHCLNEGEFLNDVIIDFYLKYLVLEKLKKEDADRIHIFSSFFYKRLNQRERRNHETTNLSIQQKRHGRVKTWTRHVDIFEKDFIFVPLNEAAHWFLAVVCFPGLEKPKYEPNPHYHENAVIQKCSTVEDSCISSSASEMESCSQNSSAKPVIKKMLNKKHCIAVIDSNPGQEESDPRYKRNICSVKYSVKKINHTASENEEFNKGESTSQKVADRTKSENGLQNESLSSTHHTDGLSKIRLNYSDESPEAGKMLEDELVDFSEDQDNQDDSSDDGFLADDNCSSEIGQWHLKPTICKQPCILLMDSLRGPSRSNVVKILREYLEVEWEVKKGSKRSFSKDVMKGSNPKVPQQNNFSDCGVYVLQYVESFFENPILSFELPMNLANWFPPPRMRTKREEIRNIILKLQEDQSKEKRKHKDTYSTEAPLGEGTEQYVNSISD
SENP7 inh: inhibitors of human SENP7 protease; Q9BQF6; recombinant SENP7, Z-RLRGG-aminoluciferin luminescence, 40 min; inhibition, % at 5 µM; actives 1.5% (n = 330,000);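 active = inhibition above about 50% at the single test dose, limit read from the data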;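 also: plate controls were DMSO with enzyme for no effect and no enzyme buffer wells for full effect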
SENP8 block-2: SENP8 protease inhibition; purified SENP8, Z-RLRGG-aminoluciferin cleavage, luminescence; actives 1.2% (n = 330,000); Q96LD8; inhibition, % at 10 µM; in the data active = inhibition above about 50%
SENP1 inh: inhibitors of human SENP1 SUMO protease catalytic domain | Q9P0U3 | recombinant SENP1 catalytic domain, CyPet-SUMO1-YPet FRET cleavage | inhibition, % at 10 µM | actives 0.21% (n = 360,000);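 active = inhibition at least 30% at 10 µM, raw YFP signal under a set limit, fluorescence ratio 0.5 to 1.5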;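 also: 0% = enzyme with DMSO and 100% = no enzyme wells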
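Test system: human SENP1 catalytic domain; medium: Tris pH 8 buffer plus EDTA, NaCl, BME, BSA, NP40, catalase; incubation: 50 min reaction at room temperature; technique: FRET, CFP and YFP emission; controls: no-enzyme low control and enzyme-plus-DMSO high control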
SENP8 confirm: human SENP8 inhibition, confirmed; shares compounds with SENP7 inh; Recombinant SENP8, Z-RLRGG-aminoluciferin luminescence, 60 min; actives 40% (n = 6,200); inhibition, % at 12.5 µM;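 active = mean inhibition across replicates above about 50%, limit read from the data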
SENP6 conf: confirmation of human SENP6 protease inhibitors | inhibition, % at 12.5 µM | shares compounds with SENP7 inh | AID 488915 | actives 58% (n = 6,200) | recombinant SENP6, Z-RLRGG-aminoluciferin luminescence
SENP7 conf: confirmation of human SENP7 protease inhibitors. shares compounds with SENP7 inh. AID 488917. inhibition, % at 12.5 µM. recombinant SENP7, Z-RLRGG-aminoluciferin luminescence, 40 min. actives 69% (n = 6,200)
Casp3 select: inhibits human caspase-3 in SENP selectivity test; inhibition, % at 12.5 µM; purified caspase-3, Z-DEVD-aminoluciferin luminescence, 60 min; shares compounds with SENP7 inh; actives 60% (n = 6,200);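 active = mean inhibition above about 50%, limit read from the data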;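 also: plate controls were enzyme with DMSO for no effect and wells without caspase-3 for full effect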
SENP luc ctr: interferes with luciferase luminescence in SENP counter-screen | Pre-incubated SENP8/Z-RLRGG-aminoluciferin, luciferase luminescence interference | inhibition, % at 12.5 µM | actives 39% (n = 6,200) | shares compounds with SENP7 inh;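 active = mean inhibition above about 50% when retested at one dose, limit read from the data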;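 also: plate controls were DMSO wells with completed reaction for no effect and substrate without enzyme for full effect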
An asterisk follows results filed as active; ? = inconclusive; nt = no result given. Compounds with a hit are over-represented: about 2.6% of the library has one in this group of screens.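 The calls were made as follows, unless noted: active = mean inhibition above about 50% in the one-dose retest (limit read from the data); inactive = the rest.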

SMILES	Platelet DG rel	SENP8 block-1	SENP6 inh	SENP7 inh	SENP8 block-2	SENP1 inh	SENP8 confirm	SENP6 conf	SENP7 conf	Casp3 select	SENP luc ctr
Cn1c(/C(C#N)=C/c2ccc(O)cc2)nc2ccccc21	8	-411	53*	12	23	-46	50*	41	65*	nt	16
Cc1cccc(-c2nnc(-c3ccc(N)cc3)o2)c1	-2	-351	8	53*	37	1	47	65*	88*	63*	40
Fc1ccccc1-c1nc(-c2ccccc2)no1	16	11	98*	99*	95*	0	36	97*	102*	90*	29
CCCCCN(C(=O)CCC(=O)OCCOc1ccc(OCC)cc1)c1c(N)n(CCCC)c(=O)[nH]c1=O	39	14	-11	-2	6	2	nt	nt	nt	nt	nt
C/C=C(\C)CN1CCC(Oc2cccc(C(=O)NCc3ccccn3)c2)CC1	-6	6	-9	-11	4	-7	nt	nt	nt	nt	nt
CC(=O)Oc1ccc(-c2csc(Nc3cccc(C)n3)n2)cc1	-2	4	73*	87*	87*	2	11	50	55*	70*	2
Cc1ccc(-c2csc(Nc3ccccn3)n2)cc1	6	4	91*	89*	87*	1	92*	92*	98*	69*	77*
Cc1ccc(C(=O)Nc2ccc3c(c2)OCO3)cc1Cl	23	0	5	51*	-11	0	-3	0	61*	36	-1
CC(=O)N1CCN(S(=O)(=O)c2cccc(C(=O)NCCC3=CCCCC3)c2)CC1	-6	13	-16	-14	-7	-1	nt	nt	nt	nt	nt
Cn1ccc(C(=O)Nc2ccc(Br)cc2Br)n1	-6	12	66*	39	38	-1	43	44	65*	54*	20
CC(C)N(N=Nc1ccc([N+](=O)[O-])cc1)C(C)C	4	20	11	-4	1	-2	nt	nt	nt	nt	nt
O=C(c1ccc(Br)cc1)N1CCC(C(=O)N2CCN(Cc3ccccc3)CC2)CC1	-12	2	-7	5	9	0	nt	nt	nt	nt	nt
CC(=O)Nc1cc(-c2ccc(N3CCN(C)CC3)cc2)cn2c(-c3ccc(S(C)(=O)=O)cc3)cnc12	nt	-210	nt	nt	nt	22	nt	nt	nt	nt	nt
COC/C=C/C1=CC2=CC(=O)C(C)(OC(=O)c3cnc4ccccc4n3)C(=O)C2=CN1c1ccc(CO)cc1 (stereo not given)	-5	nt	-55	12	-3	nt	nt	nt	nt	nt	nt
CCCc1cc(C(=O)Nc2ccc(F)cc2F)no1	7	13	63*	40	38	3	8	39	71*	60*	0
O=C(CCCN1C(=O)/C(=C/c2cccc(Br)c2)SC1=S)N1CCOCC1	-14	9	64*	10	27	1	33	58*	65*	11	26
CCCCC(=O)N1CCN(c2nc3ccc(OCC)cc3s2)CC1	-2	11	-4	14	-16	1	nt	nt	nt	nt	nt
O=C(CNc1cccc2ccccc12)N/N=C/c1ccc([N+](=O)[O-])cc1	-1	-105	74*	30	18	-14	11	7	8	4	2
CC(=O)Nc1ccc(S(=O)(=O)NC2=C(N3CCN(C)CC3)C(=O)c3ccccc3C2=O)cc1	1	24	34	23	19	-14	nt	nt	nt	nt	nt
CC1(C)Cc2c(sc3ncnc(NN)c23)CO1	-6	35	9	-5	2	-4	nt	nt	nt	nt	nt
c1ccc(Nc2nc3ccccc3o2)cc1	5	10	97*	97*	90*	-2	10	97*	-1	93*	94*
Cc1ccc2c(c1)N(C(=O)CCC(=O)NC1CCCCCC1)CCO2	-6	8	2	-7	1	1	nt	nt	nt	nt	nt
COc1cccc(/C=C/c2ccc3cccc(O)c3n2)c1OC	9	-57	58*	36	42	2	52*	40	89*	52*	30
O=C1c2ccccc2C(=O)C1c1ccc2ccccc2n1	18	19	81*	99*	81*	-26	10	34	42	30	20
O=C1C(=Cc2cccs2)C(=O)c2ccccc21	-5	10	31	12	10	2	nt	nt	nt	nt	nt
SMILES	Platelet DG rel	SENP8 block-1	SENP6 inh	SENP7 inh	SENP8 block-2	SENP1 inh	SENP8 confirm	SENP6 conf	SENP7 conf	Casp3 select	SENP luc ctr
CCC(=O)Nc1cc2nn(-c3ccc(OC)cc3)nc2cc1C	4	-299	-15	57*	-15	1	11	10	15	10	3
CCn1c(O)c(N=Nc2ccc3ccccc3n2)c2ccccc21	16	39	95*	97*	94*	12	18	23	98*	30	6
Cc1ccc(C)c(CC(=O)N2CCCC(c3cc(C(=O)NCc4cccnc4)no3)C2)c1 (stereo not given)	nt	13	nt	nt	nt	0	nt	nt	nt	nt	nt
O=C(Nc1ccc(F)c(Cl)c1)c1ccccc1	nt	-2	78*	83*	77*	-1	84*	82*	95*	78*	54*
CCOc1ccc(NC(=O)Cc2ccccc2)c([N+](=O)[O-])c1	11	14	-11	-7	1	2	nt	nt	nt	nt	nt
Oc1ccc(Cl)cc1-c1cc(-c2ccccc2Cl)[nH]n1	8	26	29	20	-17	-2	nt	nt	nt	nt	nt
COc1ccc(C(=O)N/N=C/C(=O)c2ccccc2)cc1	1	6	80*	84*	58*	-2	32	72*	92*	79*	30
Cc1cc(C)cc(NC2=C(N)C(=O)c3ccccc3C2=O)c1	2	48*	70*	11	29	-4	-3	6	2	5	-6
CC(/C=C1\SC(=S)N(NC(=O)c2ccncc2)C1=O)=C\c1ccccc1	-12	19	-17	0	1	0	nt	nt	nt	nt	nt

Compound activity: PubChem BioAssay, several laboratories
